From PubChem
APJ antagonist: APJ receptor antagonism; P35414; CHO-K1 APJ beta-arrestin complementation, luminescence; inhibition, % at 20 µM; actives 0.32% (n = 330,000);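 active = inhibition above about 40% at 20 µM, limit read from the data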;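 also: cells challenged with 10 nM apelin-13 agonist together with compound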
CCR6 antag: blocks CCL20-driven beta-arrestin recruitment at human CCR6 | P51684 | actives 0.49% (n = 340,000) | CHO-K1 CCR6 PathHunter beta-arrestin, luminescence, CCL20-stimulated | AID 493098 | inhibition, % at 20 µM;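 active = compounds whose inhibition of the agonist-driven luminescence signal at 20 µM reaches about 50%, limit read from the data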;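 also: cells stimulated with CCL20 at 14 nM final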
NTR1 ag: NTR1 (human) agonism. P30989. NTR1-U2OS beta-arrestin-GFP spot imaging, agonist mode. activation, % at 20 µM. actives 0.17% (n = 330,000);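 active = activation at or above 40% of the spot to cytoplasm intensity ratio, with at least 20 cells analyzed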
Target sequence (P30989 whole entry, looked up): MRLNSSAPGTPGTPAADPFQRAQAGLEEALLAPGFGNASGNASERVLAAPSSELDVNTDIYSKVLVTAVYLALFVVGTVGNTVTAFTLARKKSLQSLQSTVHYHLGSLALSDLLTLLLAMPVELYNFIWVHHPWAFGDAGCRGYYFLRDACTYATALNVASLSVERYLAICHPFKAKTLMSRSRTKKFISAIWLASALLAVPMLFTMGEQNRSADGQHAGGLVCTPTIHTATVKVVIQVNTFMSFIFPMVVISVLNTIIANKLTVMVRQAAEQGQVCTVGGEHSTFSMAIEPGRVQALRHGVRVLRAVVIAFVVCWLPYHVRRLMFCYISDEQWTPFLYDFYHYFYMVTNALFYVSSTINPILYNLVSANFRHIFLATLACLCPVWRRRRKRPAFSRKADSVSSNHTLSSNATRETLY
CXCR6 block: inhibitors of human CXCR6 receptor. inhibition, % at 20 µM. AID 602244. actives 0.36% (n = 360,000). CHO-K1 PathHunter CXCR6 beta-arrestin, luminescence. O00574; in the data active = inhibition above about 34%, passing the limit was not always enough;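 also: antagonist mode with CXCL16 agonist at 10 nM final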
APJ agonist: APJ receptor agonism | P35414 | CHO-K1 APJ PathHunter beta-arrestin, luminescence; 0% DMSO wells, 100% apelin | activation, % at 20 µM | actives 0.11% (n = 330,000) | AID 2520;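 active = activation more than six SD over the plate average, tested at 20 µM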
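Incubation: overnight seeding, 90 min compound at 25 °C, 1 h detection; test system: PathHunter CHO-K1 APJ (AGTRL-1) beta-arrestin reporter cells; amount: 1000 cells/well; doses: one dose, 20 µM compound, 1% DMSO; measured by: beta-gal luminescence; measure: agonist-driven arrestin binding to APJ; benchmarks: negative DMSO alone, positive Apelin-13 at 10 nM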
m5-HT2A agonist: activates the mouse 5-HT2A serotonin receptor. CHO-K1 mHTR2A beta-arrestin complementation, luminescence; percent of 30 µM serotonin response. activation, % at 7.6 µM. actives 0.66% (n = 360,000). AID 624169;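 active = activation above a run cutoff, the mean activation of all tested compounds plus 3 SD, cut at about 14% in these data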
CXCR6 confirm: confirmation of human CXCR6 receptor antagonists; shares compounds with CXCR6 block; CHO-K1 CXCR6 PathHunter beta-arrestin, luminescence; inhibition, % at 20 µM; actives 65% (n = 700);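 active = mean inhibition over four retests above 40%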;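 also: receptor stimulated with 10 nM CXCL16 agonist; beta-galactosidase fragment complementation upon beta-arrestin recruitment to receptor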
A number is an active result; i = inactive; nt = not tested or not shown. Shown are actives, neighbours in structure and some others; about 1.5% of the full set was active somewhere.

SMILES	APJ antagonist	CCR6 antag	NTR1 ag	CXCR6 block	APJ agonist	m5-HT2A agonist	CXCR6 confirm
COc1ccc(N2C[C@H](CSC)[C@@H](CC(=O)Nc3ccccc3)C2=O)cc1	nt	nt	nt	43	nt	i	i
Cc1ccc(C(=O)NC(=S)Nc2ccc(NC(=O)c3cccs3)cc2)cc1[N+](=O)[O-]	i	50	i	28	i	i	i
O=C(COC(=O)C1CCN(S(=O)(=O)c2cccs2)CC1)c1cc2ccccc2o1	i	74	i	34	i	i	42
Cc1cc(C)cc(NC(=O)c2cccnc2)c1	i	i	i	40	i	i	i
CC1(C)CC[C@]2(C(=O)n3ccnc3)CC[C@]3(C)[C@H](C(=O)C=C4[C@@]5(C)C=C(C#N)C(=O)C(C)(C)[C@@H]5CC[C@]43C)[C@@H]2C1	nt	57	nt	55	nt	i	58
Cc1ccc(NS(=O)(=O)c2cc([N+](=O)[O-])ccc2NNC(=S)Nc2cc(C)ccc2C)c(C)c1	53	86	i	63	i	i	64
O=C1CC(c2ccco2)Cc2nc(N3CCc4ccccc4C3)ncc21 (centres undefined)	i	i	i	44	i	i	i
CCn1c(SCC(=O)Nc2ccc(N(C)C)cc2)nnc1-c1ccco1	i	i	i	i	i	i	nt
CCc1ccc(OC2(C)CCN(Cc3ccc4c(c3)OCCO4)C2)cc1 (centres undefined)	nt	nt	nt	i	nt	i	nt
COc1cc(/C=C2\C(=N)N3N=C(S(C)(=O)=O)SC3=NC2=O)cc(OC)c1OCCOc1ccc(C)cc1	i	i	i	i	i	i	nt
Cc1ccc(C(=O)N/C(N)=N/c2nc3ccccc3o2)cc1	i	i	i	i	i	i	nt
CN1C(=O)/C(=N/OC(=O)c2ccccc2)c2ccccc21	i	i	i	40	i	i	i
O=C(O)C1CCCCC1C(=O)NCCCc1ccccc1 (centres undefined)	i	i	i	i	i	i	nt
O=C(NCc1ccc2c(c1)OCO2)c1nc(S(=O)(=O)Cc2ccccc2F)ncc1Cl	i	i	i	70	i	i	62
COc1ccccc1-c1c(C(F)(F)F)oc2cc(OC(=O)c3ccccc3[N+](=O)[O-])ccc2c1=O	i	i	i	i	i	i	nt
O=[N+]([O-])c1cc2no[n+]([O-])c2cc1N1CCCCC1	nt	106	nt	100	nt	i	93
CC(C)c1ccc(OCC(=O)NNC(=S)NC(=O)c2ccco2)c(Br)c1	i	i	i	i	i	i	nt
CC(=NNC(=S)N1CCCCC1)c1cccc(C)n1	nt	i	nt	43	nt	i	i
CC[N+]1(C)CCC(O)(/C=C/c2ccccc2)C(C(=O)/C=C/c2ccccc2)C1 (centres undefined)	nt	63	nt	40	nt	i	68
CCc1nc2ccc(C(=O)NC3CCN(Cc4ccccc4)CC3)cn2c1N(CC)Cc1cccc(Br)c1	nt	nt	nt	i	nt	i	nt
CCOc1cc(/C=C2\C(=O)N(c3cccc(C(F)(F)F)c3)C(=O)c3ccccc32)ccc1O	i	i	i	44	i	i	43
Cc1ccc2nc3n(c(=O)c2c1)-c1ccccc1C(=O)NC3Cc1ccc(O)cc1 (centres undefined)	i	nt	i	nt	i	nt	nt
O=C(NC(=S)Nc1ccccn1)c1cc(-c2ccccc2)nc2ccccc12	i	i	i	i	i	i	nt
CCCCn1c(N)c(C(=S)NC(=O)CC(C)(C)C)c(=O)n(C)c1=O	i	nt	i	39	i	i	i
CC(C)(C)C(=O)Nc1ncc(C(F)(F)F)cc1Cl	i	i	i	i	i	i	nt
SMILES	APJ antagonist	CCR6 antag	NTR1 ag	CXCR6 block	APJ agonist	m5-HT2A agonist	CXCR6 confirm
CN1c2ccc([N+](=O)[O-])cc2N(C)C1(C)c1ccccc1 (centres undefined)	i	54	i	43	i	i	i
CCCCC(O)(c1ccc(CC)cc1)C(CN1CCOCC1)c1ccccc1 (centres undefined)	i	i	i	i	i	i	nt
CS(=O)(=O)c1ccc(-c2csc(C(O)c3cccc(Cl)c3)n2)cc1 (centres undefined)	nt	nt	nt	i	nt	i	nt
COc1cc(N2C(=O)C=CC2=O)ccc1N1C(=O)C=CC1=O	nt	107	nt	106	nt	i	47
CCC(C)C(CO)NCCCn1cnc2c(OC)ncnc21 (centres undefined)	nt	nt	nt	43	nt	i	i
CCN(CC(=O)Nc1ccc2c(c1)OCCO2)C(=O)c1ccc([N+](=O)[O-])s1	i	i	i	i	i	i	nt
CCCC(c1nnnn1Cc1ccc(OC)cc1)N1CCN(C(=O)c2ccco2)CC1 (centres undefined)	i	i	i	i	i	i	nt
CC1(C)CCCC2(C)C1CCC1(C)OC(=O)CCC12 (centres undefined)	nt	nt	nt	i	nt	i	nt
N=C1SCC(=O)N1c1ncc(Cc2ccccc2Cl)s1	nt	nt	nt	51	nt	i	58
CC(C)c1nc2sc3c(=O)[nH]cnc3c2c2c1CCC2	i	i	i	i	i	i	nt
COC(=O)c1ccc(CN2C(=O)NC3(CCCc4ccccc43)C2=O)o1 (centres undefined)	i	i	i	46	i	i	i
O=C1NC[C@H](c2ccccc2)OC(=O)[C@@H](Cc2ccc(F)cc2)CC/C=C/C[C@@H]1CC(=O)N(CCO)Cc1ccccc1	nt	62	i	55	nt	i	45
CCCNC(=O)[C@H]1N2C(=O)c3c(ccc(OC)c3OC)C2SC1(C)C (some centres undefined)	i	i	i	i	i	i	nt
COC(=O)[C@@]1(Cc2ccc(F)cc2)[C@@H]2[C@@H](CC(=O)[C@H]2CC(=O)C(=O)N(C)C)CN1C(=O)c1ccccc1	i	i	i	i	i	i	nt
O=C(NNc1ccc(C(F)(F)F)cc1[N+](=O)[O-])c1ccc(NS(=O)(=O)c2ccc(F)cc2)cc1	nt	58	nt	48	nt	i	i
CCC/C=C/c1ccc(CN2C(CC(C)C)C(=O)N(Cc3cn(CCOCOC)nn3)CCS2(=O)=O)cc1 (centres undefined)	nt	nt	nt	i	nt	i	nt
CCOc1ccc(NCc2cc3c(C(C)(C)C)nn(-c4ccccc4)c3[nH]c2=O)cc1	i	i	i	48	i	i	i
CS(=O)(=O)c1ccc2nc(NC(=O)CN3CCN(Cc4ccccc4)CC3)sc2c1	i	i	i	40	i	i	i
Cc1cc(C)nc(N2N=C(c3ccccc3)CC2=O)n1	i	i	i	i	i	i	nt
CN1CCN(C2=C(Cl)C(=O)c3ccccc3C2=O)CC1	nt	i	nt	i	nt	i	nt
NNC(=O)c1cc2ccccc2cc1NS(=O)(=O)c1ccccc1	i	i	i	i	i	i	nt
CCC/C=C/c1ccc(CN2C(C)C(=O)N(Cc3cn(CCOCOC)nn3)CCS2(=O)=O)cc1 (centres undefined)	nt	nt	nt	42	nt	i	i
Cc1ccc(-c2ccc(/C=C(\C#N)C(N)=S)n2C)cc1	i	i	i	i	i	i	nt
